Screening results (PubChem BioAssay)
In the library only some 0.79% were active in any assay of this set; here they are far more common.
hIAP act: human IAP activation; purified human IAP, CDP-Star luminescence, 30 min; stronger effect = higher value; 1 = vehicle-only enzyme, 0 = enzyme-free background; activation factor at 10 µM; 330,000 tested, 0.16% active; AID 2524;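 active means activation factor of the enzyme at least 2-fold when tested at 20 µM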
Target sequence (P09923 whole entry, looked up): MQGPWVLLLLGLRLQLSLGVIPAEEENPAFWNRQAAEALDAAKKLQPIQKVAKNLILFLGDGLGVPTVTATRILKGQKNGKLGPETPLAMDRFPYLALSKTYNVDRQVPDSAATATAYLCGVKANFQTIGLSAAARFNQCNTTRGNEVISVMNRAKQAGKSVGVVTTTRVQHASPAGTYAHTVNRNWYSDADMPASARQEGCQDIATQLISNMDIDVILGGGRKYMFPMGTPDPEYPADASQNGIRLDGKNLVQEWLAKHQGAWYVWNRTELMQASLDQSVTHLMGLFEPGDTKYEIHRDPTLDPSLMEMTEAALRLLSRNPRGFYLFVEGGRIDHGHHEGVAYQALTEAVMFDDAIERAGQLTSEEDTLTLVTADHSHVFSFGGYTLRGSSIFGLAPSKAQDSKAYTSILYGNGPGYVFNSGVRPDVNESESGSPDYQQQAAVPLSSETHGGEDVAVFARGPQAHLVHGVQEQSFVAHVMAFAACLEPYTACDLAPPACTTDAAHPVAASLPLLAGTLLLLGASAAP
hIAP block: human IAP inhibition; P09923; purified IAP, CDP-Star luminescence, 30 min; inhibition, % at 10 µM; 330,000 tested, 0.12% active; AID 2544;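 active means inhibition reaching a set limit with compound at 10 µM in the primary screen, cut at about 35% in these data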
mIAP inh: mouse IAP inhibition | purified mouse IAP, CDP-Star luminescence, 30 min | inhibition, % at 10 µM | 330,000 tested, 0.2% active | AID 2806;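 active means inhibition of at least 40% at 10 µM in the primary screen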
mIAP act: mouse IAP activation | muIAP, CDP-Star luminescence, 30 min; stronger effect = higher value; 1 = vehicle-only enzyme signal, 0 = enzyme-free wells | activation factor at 10 µM | 330,000 tested, 0.24% active | AID 2805;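 active means activation factor of at least 2 at 20 µM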
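System: mouse IAP enzyme. Reagent: CDP-Star chemiluminescent phosphatase substrate. Benchmarks: DMSO wells, no-enzyme wells. Times: 30 min enzyme-substrate-compound incubation at room temperature. Detection: luminescence from enzymatic CDP-Star hydrolysis. Doses: test compounds delivered from DMSO solution.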
bIAP activator: intestinal alkaline phosphatase (bovine) activation; 200,000 tested, 0.17% active; purified bovine IAP, CDP-star luminescence, 30 min; stronger effect = higher value; fold of DMSO-control signal, blank-subtracted; activation factor at 20 µM; AID 1016;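 active means activation factor of 2 or more at 20 µM, a signal rise over negative controls twice the positive control's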
bIAP inhibitor: blocks bovine intestinal alkaline phosphatase activity | purified bovine IAP, CDP-star luminescence, 30 min | 190,000 tested, under 10 active | inhibition, % at 20 µM | AID 1019;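 active means over 50% inhibition of intestinal alkaline phosphatase at 20 µM in the single-dose screen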
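Assay system: bovine IAP enzyme; medium: DEA buffer 100 mM, pH 9.8, with MgCl2 1.0 mM, ZnCl2 0.02 mM; doses: 20 µM single dose; incubation: enzyme reaction for 30 min at room temperature; detection: CDP-star luminescence signal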
hIAP act confirm: human IAP activation confirmation | shares compounds with hIAP act | purified IAP, CDP-Star luminescence, 30 min; stronger effect = lower value | activation (%Activity, negative = activation), % at 8.3 µM | 880 tested, 10% active;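 active means at least twofold enzyme activation in any of six single-dose repeats, which the averaged readout prints as negative percent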
mIAP inh confirm: mouse IAP inhibition confirmation | shares compounds with mIAP inh | purified mouse IAP, CDP-Star luminescence, 30 min | inhibition, % at 10 µM | 11,000 tested, 4.7% active | AID 434971;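 active means inhibition of at least 40% at 10 µM in either of the two replicates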
Of the large screens only hits and unclear results are named; the others gave an inactive call (follow-up assays come after a bar, where shown).

CNC[C@@H]1Oc2c(NC(=O)Nc3ccccc3)cccc2C(=O)N([C@@H](C)CO)C[C@H]1C	none (no result: bIAP activator, bIAP inhibitor)
O=C(O)C(c1ccccc1)N1C(=O)/C(=C\c2ccc(O)c(O)c2)SC1=S (configuration not stated)	hIAP block 74.8, mIAP inh 66.9 (no result: bIAP activator, bIAP inhibitor) | hIAP act confirm inactive | mIAP inh confirm 78.6
CCc1ccc(NC(=S)NC2CC3CCC(C2)N3Cc2ccco2)cc1 (configuration not stated)	none
Cc1ccc(NC(=O)C2CC(=O)Nc3nc4ccccc4n32)c(C)c1 (configuration not stated)	hIAP act 2.7, mIAP act 3.5 (no result: bIAP activator, bIAP inhibitor) | hIAP act confirm inactive | mIAP inh confirm inactive
CCCCCCc1cc2cc(S(=O)(=O)c3ccc(F)c(Cl)c3)c(=O)oc2cc1O	none
Cc1cccc(-c2n[nH]c(=S)n2/N=C/C=C/c2ccco2)c1	mIAP inh 46 (no result: bIAP activator, bIAP inhibitor) | mIAP inh confirm 53
O=c1c(O[C@@H]2O[C@H](CO)[C@@H](O)[C@H](O)[C@H]2O)c(-c2ccc(O)c(O)c2)oc2cc(O)cc(O)c12	hIAP block 57, mIAP inh 55 | hIAP act confirm inactive | mIAP inh confirm 58
Cc1sc2ncn(CC(=O)N3CCC(C(N)=O)CC3)c(=O)c2c1S(=O)(=O)N1CCOCC1	none (no result: bIAP activator, bIAP inhibitor)
O=C(O)C1CCN(C(=O)CCN2C(=O)S/C(=C\c3ccccc3)C2=O)CC1	none (no result: bIAP activator, bIAP inhibitor)
COc1cccc(NC(=O)Nc2ccncc2)c1	none
O=C(Cc1ccc(NC2=NC3CS(=O)(=O)CC3S2)cc1)NCc1ccc(Cl)cc1 (configuration not stated)	none (no result: bIAP activator, bIAP inhibitor)
COc1ccc(C2CC(c3ccc(C(F)(F)F)cc3)=NN2c2ccc(S(N)(=O)=O)cc2)cc1 (configuration not stated)	none (no result: hIAP act, hIAP block, bIAP activator, bIAP inhibitor)
O=C(N/N=C/c1cccnc1)c1cc(O)c(O)c(O)c1	mIAP inh 42 (no result: bIAP activator, bIAP inhibitor) | mIAP inh confirm 58
O=C(C1CCC1)N1CCN(S(=O)(=O)c2ccc(Br)cc2Cl)CC1	none (no result: bIAP activator, bIAP inhibitor)
C#CCOCCOCCOCCNc1nc(N2CCN(C(=O)CCCCCCCCCCNC(=O)[C@H]([C@@H](C)CC)n3cc(CCCCCN)nn3)CC2)nc(N2CCN(C(=O)CCCCCCCCCCNC(=O)[C@@H]([C@H](C)O)n3cc(C)nn3)CC2)n1	mIAP act 2.1 (no result: bIAP activator, bIAP inhibitor) | mIAP inh confirm inactive
Nc1c(/C=C2/C=CC(=O)C(O)=C2)c(=O)nc2sc(CC(=O)N3CCCCC3)nn12	hIAP block 54, mIAP inh 61 (no result: bIAP activator, bIAP inhibitor) | hIAP act confirm inactive | mIAP inh confirm 83
O=C1NC(=O)/C(=C\c2ccc(O)cc2O)S1	hIAP block 84, mIAP inh 71 | hIAP act confirm inactive | mIAP inh confirm 85
CC(C)c1ccc(NC(=O)NC2CCN(CC(=O)Nc3cccc4ccccc34)CC2)cc1	hIAP act 2.2, mIAP act 4.2 | hIAP act confirm inactive | mIAP inh confirm inactive
COc1ccc(C2CC(c3ccccc3F)=NN2c2ccc(S(N)(=O)=O)cc2)cc1 (configuration not stated)	mIAP act 2.1 (no result: hIAP act, hIAP block, bIAP activator, bIAP inhibitor) | mIAP inh confirm inactive
CN(CC(=O)NC(c1ccccc1)c1ccccc1)Cc1nc2ccccc2c(=O)[nH]1	hIAP act 2.2, mIAP act 2.1, bIAP activator 2.5 | hIAP act confirm inactive | mIAP inh confirm inactive
CC(NC(=O)COC(=O)c1ccc(Br)o1)c1ccccc1 (configuration not stated)	none (no result: bIAP activator, bIAP inhibitor)
COc1cc(/C=C(\C#N)C(=O)c2ccc(O)c(O)c2)cc(I)c1O	hIAP block 51, mIAP inh 83 (no result: bIAP activator, bIAP inhibitor) | hIAP act confirm inactive | mIAP inh confirm 83
O=C1/C(=C\c2cccc(O)c2O)SC(=S)N1Cc1ccccc1	hIAP block 45, mIAP inh 41 (no result: bIAP activator, bIAP inhibitor) | hIAP act confirm inactive | mIAP inh confirm 63
C=CCN=C(NC#N)SCCc1ccccc1	none
CC(O/N=C\c1ccccc1O)C(=O)Nc1ccccc1C(=O)N1CCOCC1 (configuration not stated)	none
O=C(CSc1nnc(CCc2nc3ccccc3[nH]2)n1-c1ccccc1)NCc1ccccc1	none
COc1ccc(OC)c(C2CC(=O)N3CN(c4ccccc4)CSC3=C2C#N)c1 (configuration not stated)	none
C[C@@H](C(=O)Nc1ccc2ccccc2c1)[C@H]1C[C@]1(C)[C@H](NC(=O)c1cccnc1)c1ccccc1	none
